Assay type in all cases: cell-based
Assay [1] deals with T1, Gamma-aminobutyric acid receptor subunit rho-1 (Homo sapiens, UniProt P24046). Nature of the assay: Agonist activity at human GABAA rho1 receptor expressed in HEK293 cells by patch clamp electrophysiology assay relative to GABA. In outline: (§1)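 Human ρ1 (pCDNA3) co-transfected with a GFP plasmid into HEK 293 cells. Whole-cell voltage clamp at −60 mV, 40–72 h after transfection, room temperature (20–22 °C). Extracellular solution pH 7.35; intrapipette solution with KCl 140 mM, EGTA 10 mM, MgATP 2 mM, pH 7.3.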
T1 sequence (P24046 whole entry): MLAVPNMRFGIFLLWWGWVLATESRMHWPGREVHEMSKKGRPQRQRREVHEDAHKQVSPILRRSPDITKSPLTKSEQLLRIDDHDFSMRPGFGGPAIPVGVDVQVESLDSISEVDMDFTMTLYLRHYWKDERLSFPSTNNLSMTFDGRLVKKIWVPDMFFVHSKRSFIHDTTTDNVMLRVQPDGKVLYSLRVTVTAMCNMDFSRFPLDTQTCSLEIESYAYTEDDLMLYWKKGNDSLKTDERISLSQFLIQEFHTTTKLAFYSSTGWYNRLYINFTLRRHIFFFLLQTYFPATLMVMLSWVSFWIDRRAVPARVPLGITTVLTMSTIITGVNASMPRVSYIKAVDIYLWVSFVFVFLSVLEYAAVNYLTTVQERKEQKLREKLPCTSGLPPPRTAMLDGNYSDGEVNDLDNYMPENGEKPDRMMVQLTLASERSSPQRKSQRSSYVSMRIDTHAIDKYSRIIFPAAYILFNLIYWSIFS
On the technique in general: In patch-clamp work, channel activity is measured electrically.

The target of assay [2] is T1, Gamma-aminobutyric acid receptor subunit rho-1. Nature of the assay: Agonist activity at human GABAA rho1 receptor expressed in TSA201 cells after 1 min by FLIPR assay. In outline:
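tsA201 cells transfected with 5 μg human ρ1 cDNA, then plated on poly-D-lysine plates for 16–24 h. Loaded with FLIPR membrane potential blue dye in Krebs buffer (pH 7.4), 30 min at 37 °C. Emission at 560 nm (excitation 530 nm) recorded before and up to 1 min after agonist addition. Curves fitted from ΔFU; duplicate, at least three times.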

Assay [3] concerns the target GABA A receptor alpha-2/beta-2/gamma-2 (Homo sapiens) (UniProt P47870+P18507+P47869). Nature of the assay: Agonist activity at human GABAA alpha2beta2gamma2S receptor expressed in TSA201 cells after 1 min by FLIPR assay relative to GABA. Put shortly:
(§2)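 tsA201 cells transfected with 1 μg α (1, 2, 3 or 5), 1 μg β2 and 3 μg γ2S cDNA (Polyfect). Cells replated onto poly-D-lysine plates and assayed 16–24 h later. Loaded with FMP blue dye in Krebs buffer pH 7.4 for 30 min at 37 °C. Fluorescence (ex 530/em 560 nm) read before and up to 1 min after agonist addition. ΔFU concentration-response curves; duplicate, ≥3 experiments.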

Assay [4] deals with T1, Gamma-aminobutyric acid receptor subunit rho-1. The assay is described as follows: Agonist activity at human GABAA rho1 receptor expressed in HEK293 cells by patch clamp electrophysiology assay. In outline: as §1
The target in assay [5] is T2, GABA-A receptor; alpha-1/beta-2/gamma-2 (Homo sapiens, UniProt P14867+P18507+P47870).
T2 sequence (P14867 whole entry): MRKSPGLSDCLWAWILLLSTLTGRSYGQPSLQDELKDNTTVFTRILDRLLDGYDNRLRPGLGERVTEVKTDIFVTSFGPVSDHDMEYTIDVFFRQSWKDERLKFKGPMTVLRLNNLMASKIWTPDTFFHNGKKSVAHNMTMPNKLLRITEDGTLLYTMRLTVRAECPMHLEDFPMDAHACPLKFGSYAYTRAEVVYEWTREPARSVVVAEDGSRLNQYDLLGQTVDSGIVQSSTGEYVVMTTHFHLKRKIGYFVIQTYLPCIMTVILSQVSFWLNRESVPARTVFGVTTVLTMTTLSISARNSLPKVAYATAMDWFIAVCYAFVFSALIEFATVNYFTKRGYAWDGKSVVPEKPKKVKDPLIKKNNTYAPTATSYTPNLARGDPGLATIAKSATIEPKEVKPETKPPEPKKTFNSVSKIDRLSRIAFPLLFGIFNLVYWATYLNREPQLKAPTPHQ
T2 sequence (P47870 whole entry): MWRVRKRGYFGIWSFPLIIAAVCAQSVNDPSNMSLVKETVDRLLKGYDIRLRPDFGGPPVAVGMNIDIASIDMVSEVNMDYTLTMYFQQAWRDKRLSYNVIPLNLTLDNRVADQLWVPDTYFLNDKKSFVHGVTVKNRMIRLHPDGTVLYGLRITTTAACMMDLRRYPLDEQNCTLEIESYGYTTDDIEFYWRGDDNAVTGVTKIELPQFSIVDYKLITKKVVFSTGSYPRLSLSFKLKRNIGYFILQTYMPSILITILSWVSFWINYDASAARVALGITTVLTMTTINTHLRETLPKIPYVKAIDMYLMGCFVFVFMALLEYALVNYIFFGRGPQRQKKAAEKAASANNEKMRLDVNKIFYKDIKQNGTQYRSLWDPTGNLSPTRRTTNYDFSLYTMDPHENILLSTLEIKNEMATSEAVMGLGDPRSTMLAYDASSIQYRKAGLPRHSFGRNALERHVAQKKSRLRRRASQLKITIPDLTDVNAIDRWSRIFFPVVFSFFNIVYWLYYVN
T2 sequence (P18507 whole entry): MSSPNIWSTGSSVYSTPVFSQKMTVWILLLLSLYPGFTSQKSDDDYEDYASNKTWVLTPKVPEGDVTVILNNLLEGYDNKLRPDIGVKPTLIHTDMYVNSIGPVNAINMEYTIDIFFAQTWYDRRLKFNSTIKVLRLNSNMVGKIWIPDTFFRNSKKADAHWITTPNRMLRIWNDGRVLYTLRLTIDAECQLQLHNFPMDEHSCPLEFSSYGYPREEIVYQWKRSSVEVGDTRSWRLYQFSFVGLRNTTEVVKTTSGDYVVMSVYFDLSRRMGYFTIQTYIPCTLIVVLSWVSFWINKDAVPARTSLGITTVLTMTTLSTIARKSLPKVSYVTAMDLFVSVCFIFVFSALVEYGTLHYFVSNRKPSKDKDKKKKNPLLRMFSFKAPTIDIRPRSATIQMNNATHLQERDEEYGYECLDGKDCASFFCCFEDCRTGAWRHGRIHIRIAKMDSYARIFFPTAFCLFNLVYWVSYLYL
Nature of the assay: Agonist activity at human GABAA alpha1beta2gamma2S receptor expressed in TSA201 cells after 1 min by FLIPR assay. Put shortly: (§3)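 tsA201 cells transfected with 1 μg α (1, 2, 3 or 5), 1 μg β2 and 3 μg γ2S cDNA (Polyfect). Cells replated onto poly-D-lysine plates and assayed 16–24 h later. Loaded with FMP blue dye in Krebs buffer pH 7.4 for 30 min at 37 °C.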

The target of assay [6] is GABA A receptor alpha-3/beta-2/gamma-2 (Homo sapiens) (UniProt P47870+P18507+P34903). Nature of the assay: Agonist activity at human GABAA alpha3beta2gamma2S receptor expressed in TSA201 cells after 1 min by FLIPR assay relative to GABA. Put shortly:
as §2

In assay [7] the target is T3, GABA A receptor alpha-3/beta-2/gamma-2 (Homo sapiens, UniProt P18507+P34903+P47870).
T3 sequence (P47870 whole entry): T2 sequence (P47870 whole entry)
T3 sequence (P18507 whole entry): T2 sequence (P18507 whole entry)
T3 sequence (P34903 whole entry): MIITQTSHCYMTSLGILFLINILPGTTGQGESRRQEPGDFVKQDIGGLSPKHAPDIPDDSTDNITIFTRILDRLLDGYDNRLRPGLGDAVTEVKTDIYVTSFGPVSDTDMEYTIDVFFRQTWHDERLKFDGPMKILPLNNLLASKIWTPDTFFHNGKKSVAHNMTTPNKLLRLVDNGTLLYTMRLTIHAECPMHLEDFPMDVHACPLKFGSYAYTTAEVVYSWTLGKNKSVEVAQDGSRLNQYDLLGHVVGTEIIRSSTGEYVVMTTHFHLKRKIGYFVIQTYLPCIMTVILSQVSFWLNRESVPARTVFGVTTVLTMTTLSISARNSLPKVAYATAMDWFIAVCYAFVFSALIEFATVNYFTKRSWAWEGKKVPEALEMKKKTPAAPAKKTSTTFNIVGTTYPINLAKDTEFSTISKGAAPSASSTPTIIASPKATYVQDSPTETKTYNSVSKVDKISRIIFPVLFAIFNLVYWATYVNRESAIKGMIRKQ
The assay is described as follows: Agonist activity at human GABAA alpha3beta2gamma2S receptor expressed in TSA201 cells after 1 min by FLIPR assay. Put shortly: as §3

One may read the EC50 as the concentration giving half of the maximal effect. A lower EC50 goes with higher potency in that assay.

Take `NCc1cnn(O)c1`: the Rmax was determined as 70% in assay [1], 77% in assay [3] and 77% in assay [6]. In addition, the EC50 in assay [2] was found to be 3.1 µM; in assay [4], 55 µM; in assay [5] it was 13 µM; in assay [7], 5.6 µM.

For the origin of these results see ChEMBL document CHEMBL2311400, “Synthesis and biological evaluation of 4-(aminomethyl)-1-hydroxypyrazole analogues of muscimol as γ-aminobutyric acid(a) receptor agonists” (J Med Chem, 2013).
